Experimental findings from ChEMBL document CHEMBL1250467, “Design, synthesis, and anticonvulsant activity of new N-Mannich bases derived from spirosuccinimides and spirohydantoins” (Bioorg Med Chem, 2010) are described below.

Broadly, the TD50 is the 50% point of the dose-response relation for the toxic effect studied. For orientation: ED50 means the midpoint of the dose-response relation. In general, IC50 refers to the concentration that inhibits the measured activity by half.

Active and inactive are the calls of the source. No cut-off for these calls is given here.

Series [1] is described as follows: Neurotoxicity in po dosed Sprague-Dawley rat by rotarod test. It is filed as toxicity, organism-based. The note with it: in vivo. Put shortly:
(§1)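 Male Sprague–Dawley rats dosed orally (0.5% methylcellulose/water suspension), groups of eight, tested at the previously estimated time of peak effect. Doses varied until at least three points lay in the 10–90% range of protection (MES, scPTZ) or minimal rotarod neurotoxicity. ED50/TD50 with 95% confidence intervals came from regression; PI = TD50/ED50.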
(The rotarod test checks motor coordination on a turning rod.)

The subject of series [2] is Rattus norvegicus. In words: Anticonvulsant activity in Sprague-Dawley rat assessed as protection against pilocarpine-induced status epilepticus at 600 mg/kg, ip. Format: functional, organism-based. On the set-up: dose 600 mg/kg. Put shortly:
(§2)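 Male Sprague–Dawley rats (150–180 g) received compound ip at 600 mg/kg, then a challenge dose of pilocarpine. Seizure severity graded on the Racine scale; rats were scored as protected or not, and body weight change was taken 24 h after the first stage III seizure.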

For series [3], the system named is Rattus norvegicus. Kind of series: Anticonvulsant activity in Sprague-Dawley rat assessed as protection against pilocarpine-induced status epilepticus at 600 mg/kg, ip measured after clonus of one of the fore limbs seizure stage. It is filed as functional, organism-based. Details: dose 600 mg/kg. Put shortly: as §2
In series [4] the test system is Mus musculus. In words: Anticonvulsant activity in CF1 albino mouse assessed as protection against electrically-induced seizure at 100 mg/kg, ip after 0.25 hrs by 6Hz psychomotor seizure test. On the set-up: dose 100 mg/kg. Format: functional, organism-based. The procedure, abridged: (§3)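 Male CF-1 mice, compound suspended in 0.5% methylcellulose/water, given ip at 100 mg/kg; four mice per time point (0.25, 0.5, 1, 2, 4 h). Corneal stimulation with 0.2 ms monopolar rectangular pulses at 6 Hz for 3 s from a constant-current device, mice manually restrained. A mouse counted as protected if normal exploratory behaviour resumed within 10 s; motor impairment was noted alongside.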

Series [5] has as its system Mus musculus. In words: Anticonvulsant activity in CF1 albino mouse assessed as protection against electrically-induced seizure at 100 mg/kg, ip after 1 hr by 6Hz psychomotor seizure test. Format: functional. The procedure, abridged: as §3
Series [6] has as its system Mus musculus. Kind of series: Anticonvulsant activity in ip dosed CF1 albino mouse assessed as dose required to protect against maximal electroshock-induced seizures after 4 hrs. Format: functional. Put shortly:
(§4)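 Male CF-1 mice; compounds suspended in 0.5% methylcellulose/water and injected ip at 30, 100 and 300 mg/kg. MES, scPTZ (pentylenetetrazole 85 mg/kg sc at the test time) and rotarod neurotoxicity were scored at 0.5 and 4 h. Value is the lowest dose active or toxic in half or more of the animals; signs such as ataxia or tremor were recorded.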
Background: In the maximal electroshock model the usual endpoint is tonic extension of the hind limbs.

Series [7] deals with Rattus norvegicus. Kind of series: Toxicity in Sprague-Dawley rat assessed as change in body weight at 600 mg/kg, ip measured after 24 hrs of clonus of one of the fore limbs seizure stage in protected rat. Format: organism-based. On the set-up: dose 600 mg/kg, route intraperitoneal. The note with it: in vivo. The procedure, abridged: as §2
Series [8] concerns Rattus norvegicus. Kind of series: Toxicity in Sprague-Dawley rat assessed as change in body weight at 600 mg/kg, ip measured after 24 hrs of clonus of one of the fore limbs seizure stage in non-protected rat. To be noted: in vivo. It is filed as organism-based. Details: dose 600 mg/kg, route intraperitoneal. Put shortly:
as §2

Series [9] relates to Rattus norvegicus. In words: Anticonvulsant activity in po dosed Sprague-Dawley rat assessed as time required to peak protection against seizures. It is filed as functional.
The subject of series [10] is Mus musculus. In words: Anticonvulsant activity in CF1 albino mouse assessed as protection against subcutaneous pentylenetetrazole-induced seizures at 300 mg/kg, ip after 4 hrs. Format: functional, organism-based. Details: dose 300 mg/kg. The procedure, abridged:
as §4

Series [11] has as its system Mus musculus. In words: Neurotoxicity in ip dosed CF1 albino mouse assessed as dose required to cause toxicity after 0.5 hrs by rotarod test. Format: organism-based. To be noted: in vivo. The procedure, abridged:
as §4

The subject of series [12] is Rattus norvegicus. Kind of series: Anticonvulsant activity in Sprague-Dawley rat assessed as protection against maximal electroshock-induced seizures at 30 mg/kg po after 2 hrs. It is filed as functional. The procedure, abridged:
(§5)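 Male Sprague–Dawley rats, four per group, given 30 mg/kg orally as a 0.5% methylcellulose/water suspension. MES protection scored at 0.25, 0.5, 1, 2 and 4 h after dosing, motor impairment checked in parallel; data are the number of the four rats protected.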

The test system of series [13] is Rattus norvegicus. Kind of series: Anticonvulsant activity in po dosed Sprague-Dawley rat assessed as protection against maximal electroshock-induced seizures. Format: functional. The procedure, abridged:
as §1

Series [14] has as its system Mus musculus. In words: Anticonvulsant activity in CF1 albino mouse assessed as protection against subcutaneous pentylenetetrazole-induced seizures at 300 mg/kg, ip after 0.5 hrs. It is filed as functional, organism-based. Details: dose 300 mg/kg. Put shortly: as §4
Series [15] has as its system Mus musculus. In words: Neurotoxicity in CF1 albino mouse at 300 mg/kg, ip after 4 hrs by rotarod test. Format: toxicity, organism-based. Details: dose 300 mg/kg, route intraperitoneal. To be noted: in vivo. Put shortly:
as §4

For series [16], the system named is Rattus norvegicus. In words: Anticonvulsant activity in Sprague-Dawley rat assessed as protection against maximal electroshock-induced seizures at 30 mg/kg po after 1 hr. It is filed as functional. Put shortly: as §5
In series [17] the test system is Rattus norvegicus. Kind of series: Anticonvulsant activity in Sprague-Dawley rat assessed as protection against maximal electroshock-induced seizures at 30 mg/kg po after 4 hrs. It is filed as functional. The procedure, abridged: as §5
The test system of series [18] is Mus musculus. Kind of series: Anticonvulsant activity in CF1 albino mouse assessed as protection against electrically-induced seizure at 100 mg/kg, ip after 4 hrs by 6Hz psychomotor seizure test. It is filed as functional. The procedure, abridged:
as §3

The test system of series [19] is Mus musculus. Kind of series: Anticonvulsant activity in ip dosed CF1 albino mouse assessed as dose required to protect against maximal electroshock-induced seizures after 0.5 hrs. It is filed as functional. Put shortly: as §4
For series [20], the species on record is Rattus norvegicus. In words: Protection index, ratio of TD50 for Sprague-Dawley rat by rotarod test to ED50 for Sprague-Dawley rat by maximal electroshock test. Format: functional. Put shortly:
as §1

The test system of series [21] is Mus musculus. In words: Anticonvulsant activity in CF1 albino mouse assessed as protection against electrically-induced seizure at 100 mg/kg, ip after 0.5 hrs by 6Hz psychomotor seizure test. Format: functional, organism-based. Details: dose 100 mg/kg. The procedure, abridged:
as §3

Series [22] has as its system Mus musculus. In words: Anticonvulsant activity in CF1 albino mouse assessed as protection against electrically-induced seizure at 100 mg/kg, ip after 2 hrs by 6Hz psychomotor seizure test. Details: dose 100 mg/kg. It is filed as functional, organism-based. The procedure, abridged: as §3
The test system of series [23] is Rattus norvegicus. In words: Anticonvulsant activity in Sprague-Dawley rat assessed as protection against maximal electroshock-induced seizures at 30 mg/kg po after 0.25 hrs. It is filed as functional. The procedure, abridged:
as §5

Series [24] relates to Rattus norvegicus. In words: Anticonvulsant activity in Sprague-Dawley rat assessed as protection against maximal electroshock-induced seizures at 30 mg/kg po after 0.5 hrs. It is filed as functional. The procedure, abridged:
as §5

Series [25] in a line: Displacement of [3H]batrachotoxin from neurotoxin site 2 of voltage-gated sodium channel in rat forebrain tissue. The note with it: read-out: IC50. Background: In a radioligand displacement assay an active substance lowers the binding of a labelled ligand.
Series [26] has as its system Mus musculus. In words: Neurotoxicity in CF1 albino mouse assessed as unable to grasp rotarod at 300 mg/kg, ip after 4 hrs by rotarod test. Format: toxicity, organism-based. The note with it: in vivo. Details: dose 300 mg/kg, route intraperitoneal. The procedure, abridged: as §4
In series [27] the test system is Mus musculus. Kind of series: Anticonvulsant activity in ip dosed CF1 albino mouse assessed as dose required to protect against subcutaneous pentylenetetrazole-induced seizures after 0.5 hrs. Format: functional. The procedure, abridged:
as §4

Series [28] relates to Mus musculus. In words: Anticonvulsant activity in CF1 albino mouse assessed as protection against maximal electroshock-induced seizures at 300 mg/kg, ip after 0.5 hrs. On the set-up: dose 300 mg/kg. It is filed as functional, organism-based. Put shortly: as §4
Series [29] relates to Mus musculus. Kind of series: Neurotoxicity in CF1 albino mouse at 300 mg/kg, ip after 0.5 hrs by rotarod test. Details: dose 300 mg/kg, route intraperitoneal. To be noted: in vivo. It is filed as toxicity, organism-based. Put shortly:
as §4

The subject of series [30] is Mus musculus. In words: Neurotoxicity in ip dosed CF1 albino mouse assessed as dose required to cause toxicity after 4 hrs by rotarod test. Format: organism-based. To be noted: in vivo. The procedure, abridged:
as §4

The subject of series [31] is Mus musculus. Kind of series: Toxicity in CF1 albino mouse assessed as minimal motor impairment at 100 mg/kg, ip after 2 hrs. Format: organism-based. Details: dose 100 mg/kg, route intraperitoneal. The note with it: in vivo. The procedure, abridged:
as §3

As for `O=C1CC2(CCc3ccccc3C2)C(=O)N1CN1CCN(c2cccc(Cl)c2)CC1` (stereo unspecified), in series [1], the TD50 is above 500 mg/kg. Besides, the result in series [2], in series [3], in [4], in [5], in series [10] and in [14] was inactive. For the same compound, the result in series [21], in series [22], in series [23] and in [24] was inactive. Further, the Activity is 100 mg/kg in series [6]; “Non-toxic” in series [7]; 20.6 g in series [8]; 300 mg/kg in series [11]; 50% in [12]; “Non-toxic” in [15]. Further, the Activity in series [16] came to 25%; in series [17], 50%; in series [18] (route intraperitoneal), 50%; in [19] it was 300 mg/kg. In series [9], the Time was 6 h. Moreover, in [13], the ED50 is 19.6 mg/kg. Also, in series [20], the PI was 25.55. The IC50 in [25] stood at 2.45 µM.

In the case of `O=C1CC2(CCc3ccccc3C2)C(=O)N1CN1CCN(CCO)CC1` (stereo unspecified), the Activity entry was “Non-toxic” in series [26]; 100 mg/kg in [6]; 25% in series [12]; “Non-toxic” in series [15]; 50% in series [17]; 100 mg/kg in [19]. Moreover, the Activity in [27] worked out at 300 mg/kg; in [23] it was 25%; in series [24], 25%. Moreover, the outcome in [10] and in [16] was inactive.

In series [1], `O=C1CC2(CCc3ccccc3C2)C(=O)N1CN1CCN(c2cccc(C(F)(F)F)c2)CC1` (stereo unspecified) yielded a TD50 above 250 mg/kg. The outcome in [2], in series [3], in [4], in [28], in series [10] and in series [14] was inactive. The result in series [18], in [21], in series [23] and in [24] was inactive. For the same compound, the Activity in series [5] (route intraperitoneal) is 25%; in series [6], 100 mg/kg; in [7] it was “Non-toxic”; in series [8] it was 15 g; in [12] it was 75%; in series [16], 75%. Further, the Activity in series [17] was 100%; in series [29] it was “Non-toxic”; in [30] it was 300 mg/kg; in series [31], “Toxic”. The Time in series [9] was 2 h. Further, the median effective dose (ED50) in series [13] was 9 mg/kg. Moreover, the PI in series [20] is recorded as above 27.78. In addition, the IC50 in series [25] was determined as 9.28 µM.
